Laboratory results reported in ChEMBL document CHEMBL1121573, “2-(Aminomethyl)phenols, a new class of saluretic agents. 1. Effects of nuclear substitution” (J Med Chem, 1980).

What was measured:
[1] = system: Canis familiaris; test: Oral diuretic activity was evaluated by measuring K+ excretion in dog at 10 mg/kg after ip administration ( 0-6 hr); assay type: ADME, organism-based, Canis lupus familiaris, Urine; parameters: dose 10 mg/kg, route intraperitoneal; settings: in vivo
Method in brief: (§1)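 Spontaneous urine was pooled with bladder urine collected by catheterization at 6 h. Volume was measured and Na+, K+ and Cl− were determined by standard methods. Values are geometric means.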

[2] = system: Canis familiaris; test: Oral diuretic activity was evaluated by measuring Na+ excretion in dog at 10 mg/kg after […] ( 0-6 hr); assay type: ADME, organism-based, Canis lupus familiaris, Urine; parameters: dose 10 mg/kg; settings: in vivo
Method in brief: (§2)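 Dogs; spontaneous urine was pooled with bladder urine drained by catheter at the end of 6 h. Urine volume was measured, and aliquots were assayed for Na+, K+ and Cl− by standard methods. Values are geometric means, expressed as mequiv over 0–6 h.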

[3] = system: Rattus norvegicus; test: Oral diuretic activity was evaluated by measuring Cl- excretion in Rat at 9 mg/kg […] ( 0-5 hr); assay type: ADME, organism-based, Urine; parameters: dose 9 mg/kg; settings: in vivo
Method in brief: (§3)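 Female Charles-River rats (150–170 g) were kept overnight on a sugar diet with water ad libitum. Test substance was dissolved in DMF and diluted with water containing Tween 80 to a final 4% DMF vehicle, then given po in 5.0 mL. Rats were housed three per metabolism cage, and 0–5 h urine was assayed for Na⁺, K⁺ and Cl⁻ alongside concurrent placebo groups. Values are mequiv × 100 per cage, geometric means of three cages per dose.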

[4] = system: Rattus norvegicus; test: Oral diuretic activity was evaluated by measuring K+ excretion in Rat at 9 mg/kg […] ( 0-5 hr); assay type: ADME, organism-based, Urine; parameters: dose 9 mg/kg; method in brief: as §3
[5] = system: Canis familiaris; test: Compound administered intravenously at a dose of 5 mg/kg was evaluated for salidiuretic activity measured as sodium ion excretion in Dog; Value ranges from 800-899; assay type: ADME, organism-based, Canis lupus familiaris, Urine; parameters: dose 5 mg/kg, route intravenous; unit not given beside the values; settings: in vivo, iv
Method in brief: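 Conditioned female mongrel dogs, postabsorptive, water-loaded (500 mL po) 1 h before sodium pentobarbital anesthesia (30 mg/kg iv). Bladder catheter; creatinine 4 g sc; phosphate–mannitol buffer pH 7.4 infused (3.0 mL/min) throughout. […] Urine Na+ measured; response scored 0–6.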

[6] = Compound administered orally at a dose of 5 mg/kg was evaluated for salidiuretic activity measured as sodium ion excretion in Rat; assay type: organism-based; parameters: dose 5 mg/kg; settings: Urine
Method in brief: (§4)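 Female Charles-River rats (150–170 g), overnight on sugar diet with water ad libitum. Compound dissolved in DMF, diluted with water containing Tween 80 (final 4% DMF), given po in 5.0 mL; concurrent vehicle placebo. Three rats per metabolism cage; 0–5 h urine analysed for Na+, K+, Cl-. Values: mequiv × 100 per cage, geometric means of three cages per dose; scored 0–6 by Na+.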

[7] = system: Rattus norvegicus; test: Oral diuretic activity was evaluated by measuring Na+ excretion in Rat at 81 mg/kg […] ( 0-5 hr); assay type: ADME, organism-based, Urine; parameters: dose 81 mg/kg
Method in brief: (§5)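 Female Charles-River rats (150–170 g) were kept overnight on a sugar diet with water ad libitum. Compound was dissolved in DMF, then diluted with water containing Tween 80 (3 drops/100 mL) to a final 4% DMF, and given po in 5.0 mL. Rats were housed three per metabolism cage. Urine from 0–5 h was analysed for Na+, K+ and Cl−, with concurrent placebo controls. Values are mequiv × 100 per cage, geometric mean of three cages per dose.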

[8] = system: Rattus norvegicus; test: Oral diuretic activity was evaluated by measuring Cl- excretion in Rat at 3 mg/kg after […] ( 0-5 hr); assay type: ADME, organism-based, Urine; parameters: dose 3 mg/kg, route intraperitoneal; settings: in vivo
[9] = system: Canis familiaris; test: Oral diuretic activity was evaluated by measuring Na+ excretion in dog at 5 mg/kg after ip administration ( 0-6 hr); assay type: ADME, organism-based, Canis lupus familiaris, Urine; parameters: dose 5 mg/kg, route intraperitoneal; settings: in vivo
Method in brief: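 Urine collected over 0–6 h: spontaneous voids were pooled with bladder urine taken by catheterization at 6 h. Urine volume was measured, and aliquots were analysed for Na+, K+ and Cl− by standard methods. Electrolyte excretion is reported as geometric means.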

[10] = system: Rattus norvegicus; test: Oral diuretic activity was evaluated by measuring Cl- excretion in Rat at 27 mg/kg after […] ( 0-5 hr); assay type: ADME, organism-based, Urine; parameters: dose 27 mg/kg, route intraperitoneal; settings: in vivo
[11] = system: Rattus norvegicus; test: Oral diuretic activity was evaluated by measuring K+ excretion in Rat at 27 mg/kg after […] ( 0-5 hr); assay type: ADME, organism-based, Urine; parameters: dose 27 mg/kg; settings: in vivo; method in brief: as §3
[12] = system: Canis familiaris; test: Oral diuretic activity was evaluated by measuring Na+ excretion in dog at 20 mg/kg after […] ( 0-6 hr); assay type: ADME, organism-based, Canis lupus familiaris, Urine; parameters: dose 20 mg/kg; settings: in vivo; method in brief: as §2
[13] = system: Canis familiaris; test: Oral diuretic activity was evaluated by measuring Na+ excretion in dog at 1 mg/kg after ip administration ( 0-6 hr); assay type: ADME, organism-based, Canis lupus familiaris, Urine; parameters: dose 1 mg/kg, route intraperitoneal; settings: in vivo; method in brief: as §1
[14] = system: Rattus norvegicus; test: Oral diuretic activity was evaluated by measuring Na+ excretion in Rat at 3 mg/kg […] ( 0-5 hr); assay type: ADME, organism-based, Urine; parameters: dose 3 mg/kg; settings: in vivo, ip; method in brief: as §5
[15] = system: Rattus norvegicus; test: Oral diuretic activity was evaluated by measuring Na+ excretion in Rat at 27 mg/kg after […] ( 0-5 hr); assay type: ADME, organism-based, Urine; parameters: dose 27 mg/kg; method in brief: as §5
[16] = system: Canis familiaris; test: Oral diuretic activity was evaluated by measuring K+ excretion in dog at 1 mg/kg after ip administration ( 0-6 hr); assay type: ADME, organism-based, Canis lupus familiaris, Urine; parameters: dose 1 mg/kg, route intraperitoneal; settings: in vivo; method in brief: as §1
[17] = Evaluated for salidiuretic activity measured as sodium ion excretion in Rat, administered orally at a dose of 16.5 mg/kg; assay type: organism-based; parameters: dose 16.5 mg/kg; settings: Urine; method in brief: as §4
[18] = system: Canis familiaris; test: Oral diuretic activity was evaluated by measuring Cl- excretion in dog at 5 mg/kg after […] ( 0-6 hr); assay type: ADME, organism-based, Canis lupus familiaris, Urine; parameters: dose 5 mg/kg, route intraperitoneal; settings: in vivo
[19] = system: Canis familiaris; test: Oral diuretic activity was evaluated by measuring Cl- excretion in dog at 10 mg/kg after […] ( 0-6 hr); assay type: ADME, organism-based, Canis lupus familiaris, Urine; parameters: dose 10 mg/kg, route intraperitoneal; settings: in vivo
[20] = system: Rattus norvegicus; test: Oral diuretic activity was evaluated by measuring Cl- excretion in Rat at 81 mg/kg after […] ( 0-5 hr); assay type: ADME, organism-based, Urine; parameters: dose 81 mg/kg, route intraperitoneal; settings: in vivo
[21] = system: Rattus norvegicus; test: Evaluated for salidiuretic activity measured as sodium ion excretion in Rat, administered orally at a dose of 50 mg/kg; assay type: functional, Urine; parameters: unit not given beside the values; settings: route oral; method in brief: as §4
[22] = system: Rattus norvegicus; test: Oral diuretic activity was evaluated by measuring K+ excretion in Rat at 81 mg/kg […] ( 0-5 hr); assay type: ADME, organism-based, Urine; parameters: dose 81 mg/kg; method in brief: as §3
[23] = system: Canis familiaris; test: Oral diuretic activity was evaluated by measuring Cl- excretion in dog at 20 mg/kg after […] ( 0-6 hr); assay type: ADME, organism-based, Canis lupus familiaris, Urine; parameters: dose 20 mg/kg, route intraperitoneal; settings: in vivo
[24] = system: Rattus norvegicus; test: Maximum fall in mean arterial blood pressure was measured in SH rats when compound was administered at 20 mg/kg perorally; assay type: functional; settings: route oral
[25] = system: Canis familiaris; test: Oral diuretic activity was evaluated by measuring Cl- excretion in dog at 1 mg/kg after […] ( 0-6 hr); assay type: ADME, organism-based, Canis lupus familiaris, Urine; parameters: dose 1 mg/kg, route intraperitoneal; settings: in vivo
[26] = system: Rattus norvegicus; test: Oral diuretic activity was evaluated by measuring Na+ excretion in Rat at 9 mg/kg […] ( 0-5 hr); assay type: ADME, organism-based, Urine; parameters: dose 9 mg/kg; settings: in vivo, ip; method in brief: as §5
[27] = system: Rattus norvegicus; test: Oral diuretic activity was evaluated by measuring K+ excretion in Rat at 3 mg/kg after […] ( 0-5 hr); assay type: ADME, organism-based, Urine; parameters: dose 3 mg/kg; method in brief: as §3
[28] = system: Rattus norvegicus; test: Compound administered orally at a dose of 81 mg/kg was evaluated for salidiuretic activity measured as sodium ion excretion in Rat; assay type: ADME, organism-based, Urine; parameters: dose 81 mg/kg, route oral; unit not given beside the values; settings: in vivo, po; method in brief: as §4
[29] = system: Canis familiaris; test: Oral diuretic activity was evaluated by measuring K+ excretion in dog at 5 mg/kg after ip administration ( 0-6 hr); assay type: ADME, organism-based, Canis lupus familiaris, Urine; parameters: dose 5 mg/kg, route intraperitoneal; settings: in vivo; method in brief: as §1
[30] = system: Canis familiaris; test: Oral diuretic activity was evaluated by measuring K+ excretion in dog at 20 mg/kg after ip administration ( 0-6 hr); assay type: ADME, organism-based, Canis lupus familiaris, Urine; parameters: dose 20 mg/kg, route intraperitoneal; settings: in vivo; method in brief: as §1

Structure (SMILES): Cl.NCc1c(O)c(Cl)cc(Cl)c1Cl
- Diuretic activity [1]: 5
- Diuretic activity [2]: 20.64
- Diuretic activity [3]: 1.19
- Diuretic activity [4]: 0.32
- Diuretic activity [5]: 800
- Diuretic activity [6]: 0.5
- Diuretic activity [7]: 2.77
- Diuretic activity [8]: 0.46
- Diuretic activity [9]: 14.75
- Diuretic activity [10]: 2.36
- Diuretic activity [11]: 0.45
- Diuretic activity [12]: 37.25
- Diuretic activity [13]: 5.25
- Diuretic activity [14]: 0.41
- Diuretic activity [15]: 1.89
- Diuretic activity [16]: 2.25
- Diuretic activity [17]: 1.4
- Diuretic activity [18]: 19.63
- Diuretic activity [19]: 27.27
- Diuretic activity [20]: 3.47
- Diuretic activity [21]: 2.4
- Diuretic activity [22]: 0.6
- Diuretic activity [23]: 50.25
- MAP [24]: 18 mmHg
- Diuretic activity [25]: 6.5
- Diuretic activity [26]: 0.94
- Diuretic activity [27]: 0.25
- Diuretic activity [28]: 2.9
- Diuretic activity [29]: 4.5
- Diuretic activity [30]: 8.25
